# Compound activity (PubChem)
# Rows were chosen to be rich in hits. Some 2% of all compounds tested hit in one or more screens of this group.
# CHRM5 PAM = positive allosteric modulators of human muscarinic M5 receptor. CHO-K1 hM5, Fluo-8 calcium, ACh EC20 PAM; 0% = ACh EC20, 100% = ACh EC100. 0.3% of 360,000 active. activation, % at 3 µM;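 active = activation above the run cutoff, the mean activation of all test compounds plus 3 SD, cut at about 18% in these data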
#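 System: CHO-K1 hM5 cells. Reagent: acetylcholine, EC20 level. Compound dosing: single dose, 3 µM nominal final test concentration. Timing: Post-acetylcholine fluorescence recording 140 s. Detection: Fluo-8 calcium fluorescence. Read-out: % activation, ACh-normalized. Benchmarks: ACh EC20 and EC100 wells. Repeats: singlicate, one well per test compound.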
# M5 ag = agonists of human muscarinic M5 receptor (CHRM5); P08912; CHO-K1 hM5 cells, Fluo-8 calcium fluorescence; 0% DMSO wells, 100% maximal acetylcholine response; activation, % at 3 µM; 0.19% of 360,000 active; AID 624037;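 active = activation above the run's mean over test compounds plus 3 SD, cut at about 23% in these data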;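 note: signal is peak over basal fluorescence ratio across the kinetic read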
# CHRM1 agonist = agonists of human M1 muscarinic receptor; P11229; AID 588814; 0.33% of 360,000 active; CHO-K1 hM1, Fluo-8 calcium fluorescence, agonist mode; 0% DMSO, 100% acetylcholine EC100; activation, % at 3 µM;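 active = activation above the run's mean compound activation plus 3 SD, cut at about 16% in these data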;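 note: peak over basal fluorescence ratio within a 140 s kinetic read after compound addition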
# Target sequence (P11229 whole entry, looked up): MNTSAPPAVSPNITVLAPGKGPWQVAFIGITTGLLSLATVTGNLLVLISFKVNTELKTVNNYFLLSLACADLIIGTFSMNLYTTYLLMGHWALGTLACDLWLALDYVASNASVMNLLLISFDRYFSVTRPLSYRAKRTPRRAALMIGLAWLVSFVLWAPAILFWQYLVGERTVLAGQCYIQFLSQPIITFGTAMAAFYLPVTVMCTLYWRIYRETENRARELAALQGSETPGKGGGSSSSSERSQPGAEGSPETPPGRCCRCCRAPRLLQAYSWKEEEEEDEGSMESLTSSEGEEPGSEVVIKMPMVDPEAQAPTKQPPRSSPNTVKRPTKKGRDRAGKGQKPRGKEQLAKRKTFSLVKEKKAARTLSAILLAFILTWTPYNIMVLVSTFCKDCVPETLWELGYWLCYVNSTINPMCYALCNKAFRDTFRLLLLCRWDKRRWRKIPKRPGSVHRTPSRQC
# M5 antag = antagonists of human muscarinic M5 receptor (CHRM5); CHO-hM5 cells, Fluo-8 calcium fluorescence, ACh EC80; inhibition, % at 3 µM; 0.59% of 360,000 active;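 active = inhibition above a per-plate cutoff, the mean of that plate's test compounds plus 3 SD, cut at about 27% in these data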;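 note: 0% = acetylcholine EC80 with DMSO and 100% = DMSO without agonist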
# CHRM1 PAM = positive allosteric modulators of human M1 muscarinic receptor; AID 588819; activation, % at 3 µM; CHO-K1 hM1, Fluo-8 calcium fluorescence, ACh EC20; 0% = ACh EC20, 100% = maximal ACh; 0.088% of 360,000 active; in the data active = activation above about 19%, passing the limit was not always enough
# M1 antag = human CHRM1 antagonism | inhibition, % at 3 µM | CHO-K1 hM1, Fluo-8 calcium fluorescence, ACh EC80 antagonist | 1.3% of 360,000 active | P11229;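 active = percent inhibition above its own plate's cutoff, namely the mean of that plate's compound wells plus 3 SD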;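 note: peak over basal fluorescence ratio during 140 s after agonist addition; 0% = ACh EC80 plus DMSO and 100% = DMSO alone without agonist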
# The depositor's hits bear a star; nt = not tested or not shown.
SMILES,CHRM5 PAM,M5 ag,CHRM1 agonist,M5 antag,CHRM1 PAM,M1 antag
C/C(=N\NC(=O)Nc1ccccc1)c1ccc2ccccc2c1,-7,-4,-8,34*,-5,2
CCCCCCCCNc1ncnc2ccccc12,-15,3,-2,43*,-11,29*
c1ccc(OCCN2CCNCC2)cc1,-4,0,-1,7,4,-8
COc1cccc2sc(Nc3nc(-c4ccccn4)cs3)nc12,-36,-5,1,30*,3,18
Cc1cc2cc(CNC(=O)c3ccc(S(=O)(=O)N4CCOCC4)cc3)ccc2n1C,-7,-2,-10,2,-31,76*
CCc1c(C#N)c(SCCC(=O)Nc2ccc(F)cc2)nc2c1C(=O)CC(C)(C)C2,-26,-1,0,15,-18,38*
O=C(/C=C/c1ccc(Cl)c([N+](=O)[O-])c1)Nc1ccc(NC(=O)c2ccco2)cc1,-8,-2,-3,13,-3,2
CCOC(=O)C1(CC2CCCCO2)CCN(Cc2cc3ccccc3[nH]2)CC1 (stereo not given),-21,62*,62*,34*,-32,29*
CCSc1ccc2c(c1)N(CCCN1CCN(C)CC1)c1ccccc1S2,-16,1,-6,15,-19,22
CCN(CC)C(=O)C1=C(C)N(CCC2=CCCCC2)C(=O)C(CC(=O)NCCc2ccccn2)C1 (stereo not given),-3,-1,-8,2,3,-6
CCCCOc1ccc(S(=O)(=O)N2CCN(c3ccc(N4CCN(CC)CC4)nn3)CC2)cc1,0,-6,-5,-1,-5,-7
COC(=O)c1ccc(N=C2SCC(=O)N2C)cc1,0,4,-2,-3,3,-5
O=C(CC1(CC2=NS(=O)(=O)c3ccccc3N2)CCCC1)NCCc1ccccc1,-11,4,-6,8,-12,17
Cc1ccc(S(=O)(=O)N2C[C@@H](C)[C@]3(C2)[C@H](O)[C@H](OC(=O)Nc2c(C)noc2C)C[C@H]2C(=O)N(c4ccccc4)C(=O)[C@H]23)cc1,-6,1,0,6,15,-13
CC(C)(C)OC(=O)CNC(=O)c1[nH]cnc1C(=O)NCCCCCN,-11,1,-7,19,2,2
COc1cccc(CN2CC(C(=O)NCCOc3ccccc3)CCC2=O)c1 (stereo not given),-13,-5,-3,29*,-6,4
C=CCN1C=C/C(=C\C=C(C#N)C#N)c2ccccc21,-5,2,-2,6,-1,-1
COC(=O)[C@H]1C[C@H](OC(=O)NC2CCCC2)[C@@]2(O)CN(S(=O)(=O)c3ccc(C)cc3)CC2[C@H]1C(=O)OC (stereo not given in full),1,1,-2,-2,4,4
CCN1C(=O)[C@@H]2[C@@H]3CN(S(=O)(=O)c4ccc(C)cc4)[C@@H](c4ccccc4F)[C@@H]3C(=O)C[C@@H]2C1=O,1,6,0,-6,11,-8
CC1=NN(c2ccccc2)C(=O)/C1=C\C=C1\N(C)c2ccccc2C1(C)C,-7,17,13,12,-6,11
Cc1ccccc1-c1cc(C(=O)Nc2sc(C(=O)OC(C)C)c(C)c2C#N)c2ccccc2n1,-9,6,1,17,-16,31*
CCC(Sc1nc2ccsc2c(=O)n1Cc1ccc(C(=O)O)cc1)C(=O)Nc1ccc(Cl)cc1 (stereo not given),0,1,0,3,2,-3
COc1ccc(-n2nc(C(=O)NCC(=O)N3CCN(Cc4ccccc4)CC3)c3ccccc3c2=O)cc1OC,-12,-1,15,29*,-8,23
